{"source": "ChEMBL document CHEMBL4699585", "about": "“Evaluation of the Pharmacophoric Role of the O-O Bond in Synthetic Antileishmanial Compounds: Comparison between 1,2-Dioxanes and Tetrahydropyrans” (J Med Chem, 2020)", "key": {"Leishmania donovani [1]": {"test_system": "Leishmania donovani", "experiment": "Antileishmanial activity against Leishmania donovani MHOM/MA(BE)/67/ITMAP263 promastigotes infected in primary mouse peritoneal macrophage assessed as reduction in parasite viability measured after 4 days by Giemsa staining-based assay", "type": "functional, organism-based", "conditions": "MHOM/MA(BE)/67/ITMAP263, Peritoneal macrophage, 96 h"}, "Leishmania donovani [2]": {"test_system": "Leishmania donovani", "experiment": "Antileishmanial activity against wild type promastigote stage of Leishmania donovani LV9 infected in mouse macrophages assessed as reduction in parasite viability measured after 48 hrs by Giemsa staining-based assay", "type": "functional, organism-based", "conditions": "LV9, 48 h"}, "Leishmania donovani [3]": {"test_system": "Leishmania donovani", "experiment": "Antileishmanial activity against sitamaquine-resistant wild type promastigote stage of Leishmania donovani MHOM/ET/67/HU3 infected in mouse macrophages assessed as reduction in parasite viability measured after 48 hrs by Giemsa staining-based assay", "type": "functional, organism-based", "conditions": "MHOM/ET/67/HU3, Macrophage"}, "Leishmania donovani [4]": {"test_system": "Leishmania donovani", "experiment": "Antileishmanial activity against Leishmania donovani promastigotes assessed as reduction in parasite viability in presence of 25 uM iron chelator desferrioxamine measured after 24 hrs by microplate alamar blue assay", "type": "functional, organism-based", "method_in_brief": "(§1)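 L. donovani promastigotes (MHOM/NP/02/BPK282/0cl4, late log/stationary phase) seeded at 10^6 cells/mL in complete HOMEM, preincubated 24 h at 26 °C with desferrioxamine at four nontoxic doses (1:2 dilutions). Compounds added over a range spanning each one's IC50. Viability read by alamarBlue absorbance at 550/630 nm. FIC values plotted as isobolograms. Duplicates.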"}, "Leishmania donovani [5]": {"test_system": "Leishmania donovani", "experiment": "Induction of ROS generation in Leishmania donovani promastigotes assessed as increase in intracellular ROS level at IC50 measured after 24 hrs by H2DCFDA probe based fluorimetry analysis", "type": "functional, organism-based"}, "Leishmania donovani [6]": {"test_system": "Leishmania donovani", "experiment": "Antileishmanial activity against Leishmania donovani promastigotes assessed as reduction in parasite viability in presence of 50 uM iron chelator desferrioxamine measured after 24 hrs by microplate alamar blue assay", "type": "functional, organism-based", "method_in_brief": "as §1"}, "Leishmania donovani [7]": {"test_system": "Leishmania donovani", "experiment": "Induction of ROS generation in Leishmania donovani promastigotes assessed as increase in intracellular ROS level at IC50 measured up to 60 mins by H2DCFDA probe based fluorimetry analysis", "type": "functional, organism-based", "conditions": "time min <=60"}, "Leishmania donovani [8]": {"test_system": "Leishmania donovani", "experiment": "Antileishmanial activity against Leishmania donovani promastigotes assessed as reduction in parasite viability in presence of […] iron chelator desferrioxamine measured after 24 hrs by microplate alamar blue assay", "type": "functional, organism-based", "method_in_brief": "as §1"}, "Leishmania donovani [9]": {"test_system": "Leishmania donovani", "experiment": "Antileishmanial activity against Leishmania donovani promastigotes assessed as reduction in parasite viability in presence of 100 uM iron chelator desferrioxamine measured after 24 hrs by microplate alamar blue assay", "type": "functional, organism-based", "method_in_brief": "as §1"}, "Leishmania donovani [10]": {"test_system": "Leishmania donovani", "experiment": "Additive antileishmanial activity against Leishmania donovani promastigotes measured after 24 hrs in presence of iron chelator desferrioxamine by microplate alamar blue assay", "type": "functional, organism-based", "method_in_brief": "as §1"}, "[11]": {"experiment": "Drug localization in cytoplasm of Leishmania donovani MHOM/NP/O2/BPK282/0cl4 promastigote at IC50 incubated for 40 to 45 mins by TO-PRO-3 dye based confocal microscopy analysis", "type": "ADME, subcellular", "conditions": "time 40-45 min"}, "[12]": {"experiment": "Drug localization in nucleus of Leishmania donovani MHOM/NP/O2/BPK282/0cl4 promastigote at IC50 incubated for 40 to 45 mins by TO-PRO-3 staining based confocal microscopy analysis", "type": "ADME, subcellular", "conditions": "time 40-45 min"}, "[13]": {"experiment": "Drug localization in kinetoplast of Leishmania donovani MHOM/NP/O2/BPK282/0cl4 promastigote at IC50 incubated for 40 to 45 mins by TO-PRO-3 staining based confocal microscopy analysis", "type": "ADME, subcellular", "conditions": "time 40-45 min"}, "[14]": {"experiment": "Drug localization in Leishmania donovani MHOM/NP/O2/BPK282/0cl4 promastigote at IC50 […] by TO-PRO-3 dye based confocal microscopy analysis", "type": "ADME"}, "Leishmania donovani [15]": {"test_system": "Leishmania donovani", "experiment": "Induction of ROS generation in Leishmania donovani promastigotes at 22 uM measured after 24 hrs by H2DCFDA probe based fluorimetry analysis", "type": "functional, organism-based", "method_in_brief": "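Late log/stationary L. donovani promastigotes seeded at 10^6 cells mL–1 in HOMEM with 20% FBS and treated 24 h at 26 °C; untreated cells served as negative control. Cells were washed in PBS (pH 7.4), loaded with 10 μM H2DCFDA and kept 35 min in the dark at 26 °C. DCF fluorescence read at ex 488/em 530 nm over 1–60 min. Three independent experiments, each in triplicate.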"}, "Leishmania donovani [16]": {"test_system": "Leishmania donovani", "experiment": "Antileishmanial activity against HePC-resistant wild type promastigote stage of Leishmania donovani MHOM/ET/67/HU3 infected in mouse macrophages assessed as reduction in parasite viability measured after 48 hrs by Giemsa staining-based assay", "conditions": "MHOM/ET/67/HU3, Macrophage"}, "Leishmania donovani [17]": {"test_system": "Leishmania donovani", "experiment": "Antileishmanial activity against amastigotes stage of Leishmania donovani D10 infected in mouse RAW264.7 cells assessed as reduction in cell viability incubated from 24 to 72 hrs by Giemsa staining-based assay", "type": "functional, organism-based", "conditions": "D10, RAW264.7"}}, "note": "Calls of active or inactive are those of the source. The rule behind the calls is not given here."}
{"smiles": "NC[C@@H]1O[C@H](O[C@H]2[C@@H](O)[C@H](O[C@@H]3[C@@H](O)[C@H](N)C[C@H](N)[C@H]3O[C@H]3O[C@H](CO)[C@@H](O)[C@H](O)[C@H]3N)O[C@@H]2CO)[C@H](N)[C@@H](O)[C@@H]1O", "note": "[PAROMOMYCIN]", "values": [{"measurement": "IC50", "setting": "Leishmania donovani [1]", "result": 19.7, "unit": "µM"}]}
{"smiles": "COc1ccc(N[C@@]2(C(F)(F)F)O[C@@H]3C[C@@]4(C)C[C@H]5[C@H](C)CC[C@@H]([C@H]2C)[C@@]35OO4)cc1", "values": [{"measurement": "IC50", "setting": "Leishmania donovani [2]", "result": 1.5, "unit": "µM"}, {"measurement": "IC50", "setting": "Leishmania donovani [3]", "result": 0.38, "unit": "µM"}]}
{"smiles": "CCCCC1(CCCC)CO[C@@](C)(OC)[C@@H](CNCCCn2ccnc2)C1", "note": "(racemic)", "values": [{"measurement": "IC50", "setting": "Leishmania donovani [4]", "result": 5.3, "unit": "µM"}, {"measurement": "Activity", "setting": "Leishmania donovani [5]", "result": "Active"}, {"measurement": "IC50", "setting": "Leishmania donovani [6]", "result": 5.6, "unit": "µM"}, {"measurement": "Activity", "setting": "Leishmania donovani [7]", "result": "Active"}, {"measurement": "IC50", "setting": "Leishmania donovani [8]", "result": 5.4, "unit": "µM"}, {"measurement": "IC50", "setting": "Leishmania donovani [9]", "result": 4.6, "unit": "µM"}, {"measurement": "Activity", "setting": "Leishmania donovani [10]", "result": "Active"}]}
{"smiles": "C=CCO[C@@]1(C(F)(F)F)O[C@@H]2C[C@@]3(C)C[C@H]4[C@H](C)CC[C@@H]([C@H]1C)[C@@]24OO3", "values": [{"measurement": "IC50", "setting": "Leishmania donovani [2]", "result": 6.3, "unit": "µM"}, {"measurement": "IC50", "setting": "Leishmania donovani [3]", "result": 1.6, "unit": "µM"}]}
{"smiles": "CCCCC1(CCCC)C[C@H](CNCCCCNc2ccc([N+](=O)[O-])c3nonc23)[C@](C)(OC)OO1", "note": "(racemic)", "values": [{"measurement": "Drug uptake", "setting": "[11]", "result": "Active"}, {"measurement": "Drug uptake", "setting": "[12]", "result": "Not Active"}, {"measurement": "Drug uptake", "setting": "[13]", "result": "Active"}]}
{"smiles": "CCCCC1(CCCC)CO[C@@](C)(OC)[C@@H](CNCCCCNc2c3ccc(Cl)cc3nc3ccc(OC)cc23)C1", "note": "(racemic)", "values": [{"measurement": "Drug uptake", "setting": "[14]", "result": "Active"}]}
{"smiles": "CCCCC1(CCCC)C[C@H](CNCCCn2ccnc2)[C@](C)(OC)OO1", "note": "(racemic)", "values": [{"measurement": "IC50", "setting": "Leishmania donovani [4]", "result": 8.9, "unit": "µM"}, {"measurement": "Activity", "setting": "Leishmania donovani [5]", "result": "Active"}, {"measurement": "IC50", "setting": "Leishmania donovani [6]", "result": 9.3, "unit": "µM"}, {"measurement": "Activity", "setting": "Leishmania donovani [7]", "result": "Active"}, {"measurement": "IC50", "setting": "Leishmania donovani [8]", "result": 6.6, "unit": "µM"}, {"measurement": "IC50", "setting": "Leishmania donovani [9]", "result": 6.5, "unit": "µM"}, {"measurement": "Activity", "setting": "Leishmania donovani [10]", "result": "Active"}]}
{"smiles": "CCCCCCCCCCCCCCCCOP(=O)([O-])OCC[N+](C)(C)C", "note": "[MILTEFOSINE]", "values": [{"measurement": "Activity", "setting": "Leishmania donovani [15]", "result": "Active"}, {"measurement": "IC50", "setting": "Leishmania donovani [16]", "result": 68.1, "unit": "µM"}, {"measurement": "IC50", "setting": "Leishmania donovani [3]", "result": 1.9, "unit": "µM"}]}
{"smiles": "OCCCCCCC1CCOOC2(CCCCCCCCCCC2)OOC1", "note": "(configuration not stated)", "values": [{"measurement": "IC50", "setting": "Leishmania donovani [17]", "result": 6.7, "unit": "µM"}]}
